Results published in ChEMBL document CHEMBL3784955, “Development and in Vitro Evaluation of a Microbicide Gel Formulation for a Novel Non-Nucleoside Reverse Transcriptase Inhibitor Belonging to the N-Dihydroalkyloxybenzyloxopyrimidines (N-DABOs) Family” (J Med Chem, 2016).
Calls of active or inactive are those of the source. No cut-off for these calls is given here.

Key:
[1] = system: Human immunodeficiency virus 1; test: Antiviral activity against HIV1 NL4.3 infected in human TZM-bl cells incubated for 30 mins prior to infection measured after 48 hrs by luciferase assay; type: functional, organism-based; settings: Human immunodeficiency virus 1, NL4.3, TZM-bl
Method in brief: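 TZM-bl cells (10 000/well, 10⁵ cells/mL in medium with 30 μg/mL DEAE dextran) preincubated 30 min at 37 °C, 5% CO₂ with serial compound dilutions; 200 TCID₅₀ HIV-1 WT or mutant virus added, luciferase read after 48 h. Triplicate wells, ≥2 independent experiments; % inhibition vs untreated controls, EC₅₀ by nonlinear regression.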

[2] = Cytotoxicity against human TZM-bl cells assessed as reduction in cell viability after 2 days by WST-1 assay; type: cell-based
Method in brief: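 10 000 TZM-bl cells cultured 48 h with serial compound dilutions; WST-1 added and absorbance at 450 nm read after 90 min. Three replicate wells, ≥2 independent experiments; % viability vs untreated controls, CC₅₀ by nonlinear regression.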

[3] = Effective permeability of compound at pH 7.4 after 5 hrs by PAMPA; type: ADME; settings: read-out: Peff
Method in brief: (§1)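 Filter coated with 1% w/v phosphatidylcholine in dodecane; acceptor 50% DMSO in phosphate buffer. 5 h at room temperature with gentle shaking; LC-UV at 280 nm on both sides; Pe calculated in cm/s. Three plates on different days.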

[4] = molecular target: Human immunodeficiency virus type 1 reverse transcriptase (Human immunodeficiency virus 1, UniProt Q72547); test: Inhibition of recombinant HIV1 His-tagged p66/p51 reverse transcriptase expressed in Escherichia coli assessed as reduction in [3H]dTTP incorporation using poly(rA)-oligo(dT) (12 to 18 bp) as template/primer incubated for 20 mins by scintillation counting method
Liver microsome = test: Metabolic stability in liver microsomes (unknown origin) assessed as parent compound remaining; type: ADME; settings: human
[5] = system: Human immunodeficiency virus 1; test: Antiviral activity against HIV1 NL4.3 expressing reverse transcriptase K101E mutant infected in human TZM-bl cells incubated for 30 mins prior to infection measured after 48 hrs by luciferase assay; type: functional, organism-based; settings: Human immunodeficiency virus 1, NL4.3, TZM-bl
Method in brief: (§2)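 TZM-bl cells (10,000/well at 10⁵ cells/mL, medium with 30 μg/mL DEAE dextran) preincubated 30 min at 37 °C, 5% CO₂ with serial compound dilutions. Then 200 TCID₅₀ mutant HIV-1 added per well. After 48 h, luciferase read. Triplicate wells, at least two independent experiments. % inhibition versus untreated controls fitted by nonlinear regression to give EC₅₀.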

[6] = system: Human immunodeficiency virus 1; test: Antiviral activity against HIV1 NL4.3 expressing reverse transcriptase Y181C mutant infected in human TZM-bl cells incubated for 30 mins prior to infection measured after 48 hrs by luciferase assay; type: functional, organism-based; settings: Human immunodeficiency virus 1, NL4.3, TZM-bl; method in brief: as §2
[7] = system: Human immunodeficiency virus 1; test: Antiviral activity against HIV1 NL4.3 expressing reverse transcriptase K103N mutant infected in human TZM-bl cells incubated for 30 mins prior to infection measured after 48 hrs by luciferase assay; type: functional, organism-based; settings: Human immunodeficiency virus 1, NL4.3, TZM-bl; method in brief: as §2
[8] = system: Human immunodeficiency virus 1; test: Antiviral activity against HIV1 NL4.3 expressing reverse transcriptase V106A mutant infected in human TZM-bl cells incubated for 30 mins prior to infection measured after 48 hrs by luciferase assay; type: functional, organism-based; settings: Human immunodeficiency virus 1, NL4.3, TZM-bl; method in brief: as §2
[9] = system: Human immunodeficiency virus 1; test: Antiviral activity against HIV1 NL4.3 expressing reverse transcriptase E138K mutant infected in human TZM-bl cells incubated for 30 mins prior to infection measured after 48 hrs by luciferase assay; type: functional, organism-based; settings: Human immunodeficiency virus 1, NL4.3, TZM-bl; method in brief: as §2
[10] = system: Human immunodeficiency virus 1; test: Antiviral activity against HIV1 NL4.3 expressing reverse transcriptase V90I mutant infected in human TZM-bl cells incubated for 30 mins prior to infection measured after 48 hrs by luciferase assay; type: functional, organism-based; settings: Human immunodeficiency virus 1, NL4.3, TZM-bl; method in brief: as §2
[11] = system: Human immunodeficiency virus 1; test: Antiviral activity against HIV1 NL4.3 expressing reverse transcriptase L100I mutant infected in human TZM-bl cells incubated for 30 mins prior to infection measured after 48 hrs by luciferase assay; type: functional, organism-based; settings: Human immunodeficiency virus 1, NL4.3, TZM-bl; method in brief: as §2
[12] = Effective permeability of compound at pH 4.2 after 5 hrs by PAMPA; type: ADME; settings: read-out: Peff; method in brief: as §1
[13] = system: Human immunodeficiency virus 1; test: Antiviral activity against HIV1 NL4.3 infected in human TZM-bl cells using compound gel formulation incubated for 72 hrs by luciferase based transwell assay; type: functional, organism-based; settings: Human immunodeficiency virus 1, NL4.3, TZM-bl
Method in brief: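 Transwell format, gel reformulated without β-cyclodextrins. TZM-bl cells (4 × 10⁴/apical chamber, 3 μm pore) cultured overnight. 60 TCID₅₀ NL4.3 added apically with gel at 50%, final drug 5000–0.5 nM (tenfold steps); medium in basal compartment. Blank gel used for virus titration. Luciferase read-out; triplicates.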

[14] = system: Human immunodeficiency virus 1; test: Antiviral activity against HIV1 NL4.3 infected in human TZM-bl cells using compound gel formulation stored at room temperature in dark for 1 month incubated for 30 mins with cells prior to infection measured after 48 hrs by luciferase assay; type: functional, organism-based
Method in brief: (§3)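 Gel formulation tested by the free-drug TZM-bl procedure alongside free drug in solution and blank gel: 10 000 cells with 30 μg/mL DEAE dextran, 30 min preincubation at 37 °C, 200 TCID₅₀ virus, luciferase after 48 h. Each concentration in triplicate; EC₅₀ from % inhibition vs untreated controls by nonlinear regression.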

[15] = Chemical stability in pH 4.2 solution assessed as drug recovery using compound gel formulation incubated for 1 month at room temperature under dark condition; type: physicochemical; settings: pH 4.2 solution (compound gel formulation), read-out: Drug recovery
Method in brief: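 Gel at pH 4.2 (vaginal formulation) with final drug concentration 17 μM stored 1 month at room temperature without light; drug recovery measured, with viscosity and pH monitored.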

[16] = system: Human immunodeficiency virus 1; test: Antiviral activity against HIV1 NL4.3 infected in human TZM-bl cells using compound gel formulation incubated for 30 mins prior to infection measured after 48 hrs by luciferase assay; type: functional, organism-based; settings: Human immunodeficiency virus 1, NL4.3, TZM-bl; method in brief: as §3
[17] = Selectivity index, ratio of CC50 for human TZM-bl cells to EC50 for HIV1 NL4.3 infected in human TZM-bl cells; type: toxicity, cell-based; settings: read-out: Ratio CC50/EC50
Method in brief: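 SI = CC50/EC50 in TZM-bl cells. EC50: 10 000 cells (10⁵/mL, 30 μg/mL DEAE dextran) preincubated 30 min at 37 °C with serial compound dilutions, then infected with 200 TCID50 virus; luciferase read at 48 h. CC50: 10 000 cells given serial dilutions for 48 h; WST-1 absorbance at 450 nm after 90 min. Triplicates, ≥2 experiments; nonlinear regression.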

[18] = Cytotoxicity against human TZM-bl cells assessed as reduction in cell viability at 5% gel formulation of compound after 2 days by WST-1 assay; type: cell-based; settings: 48 h

Structure (SMILES)	EC50 [1] [nM]	CC50 at 48 h [2] [nM]	EC50 [5] [nM]	EC50 [6] [nM]	EC50 [7] [nM]	EC50 [8] [nM]	EC50 [9] [nM]	also measured
Cc1cc(C)c(Nc2ccnc(Nc3ccc(C#N)cc3)n2)c(C)c1 [DAPIVIRINE]	1.3	3400	–	–	–	–	–	–
Cc1c(C(C)c2c(Cl)cccc2Cl)nc(N(C)Cc2ccc(N3CCNCC3)cc2)[nH]c1=O (centres undefined)	102	13200	–	–	–	–	–	–
Cc1c(Cc2c(Cl)cccc2Cl)nc(N(C)Cc2ccc(N3CCN(C(=O)OC(C)(C)C)CC3)cc2)[nH]c1=O	2930	2590	–	–	–	–	–	–
Cc1c(C(C)c2c(Cl)cccc2Cl)nc(N(C)Cc2ccc([N+](=O)[O-])cc2)[nH]c1=O (centres undefined)	104	> 50000	–	–	–	–	–	–
Cc1c(Cc2c(Cl)cccc2Cl)nc(N(C)Cc2ccc(N3CCOCC3)cc2)[nH]c1=O	657	9900	–	–	–	–	–	Papp at 5 h [3]: 21.9 ×10⁻⁶ cm/s; IC50 [4]: 90 nM; Stability (Liver microsome): 99%
COc1ccc(CN(C)c2nc(C(C)c3c(F)cccc3F)cc(=O)[nH]2)cc1 (centres undefined)	2.6	48100	17	94	34	0.87	9.1	–
Cc1c(C(C)c2c(Cl)cccc2Cl)nc(N(C)Cc2ccc(N3CCN(C)CC3)cc2)[nH]c1=O (centres undefined)	29	> 10000	294	627	1040	6.3	103	Papp at 5 h [3]: 0.91 ×10⁻⁶ cm/s; Stability (Liver microsome): 99%
Cc1c(Cc2c(Cl)cccc2Cl)nc(N(C)Cc2ccc([N+](=O)[O-])cc2)[nH]c1=O	8.6	19500	51	201	367	–	35	Papp at 5 h [3]: 10.9 ×10⁻⁶ cm/s; IC50 [4]: 7.85 nM; EC50 [10]: 13 nM; EC50 [11]: 220 nM; Papp at 5 h [12]: 1.9 ×10⁻⁶ cm/s; Stability (Liver microsome): 99%
Cc1c(C(C)c2c(F)cccc2F)nc(N(C)Cc2ccc(N3CCN(C)CC3)cc2)[nH]c1=O (centres undefined)	7.9	26200	138	331	2460	–	42	EC50 [10]: 22 nM; EC50 [11]: 1570 nM
COc1ccc(CN(C)c2nc(Cc3c(Cl)cccc3Cl)c(C)c(=O)[nH]2)cc1	15	17900	–	680	–	10	–	IC50 [4]: 5 nM
Cc1c(Cc2c(Cl)cccc2Cl)nc(N(C)Cc2ccc(N3CCN(C)CC3)cc2)[nH]c1=O	94	3200	> 1000	704	792	18	274	Papp at 5 h [3]: 1.37 ×10⁻⁶ cm/s; Papp at 5 h [12]: 0.58 ×10⁻⁶ cm/s; Stability (Liver microsome): 99%
Cc1c(C(C)c2c(Cl)cccc2Cl)nc(N(C)Cc2ccc(N3CCOCC3)cc2)[nH]c1=O (centres undefined)	86	38400	942	1290	1500	15	256	–
COc1ccc(CN(C)c2nc(C(C)c3c(Cl)cccc3Cl)c(C)c(=O)[nH]2)cc1 (centres undefined)	12	> 100000	–	209	–	10	–	IC50 [4]: 17 nM
Cc1c(Cc2c(Cl)cccc2Cl)nc(N(C)Cc2ccc(N3CCNCC3)cc2)[nH]c1=O	110	20700	–	–	–	–	–	–
Cc1c(C(C)c2c(F)cccc2F)nc(N(C)Cc2ccc([N+](=O)[O-])cc2)[nH]c1=O (centres undefined)	10	> 50000	134	814	518	–	65	EC50 [10]: 30 nM; EC50 [11]: 1500 nM
C[C@H](Cn1cnc2c(N)ncnc21)OCP(=O)(O)O [TENOFOVIR ANHYDROUS]	–	–	–	–	–	–	–	EC50 [13]: 3000 nM
COc1ccc(C2CC2CSc2nc(C(C)c3c(F)cccc3F)c(C)c(=O)[nH]2)cc1 (centres undefined)	93	31100	450	1610	549	56	246	–
Cc1c(C(C)c2c(F)cccc2F)nc(N(C)Cc2n[nH]c3ccccc23)[nH]c1=O (centres undefined)	329	> 100000	> 10000	> 10000	> 10000	–	950	EC50 [10]: 687 nM; EC50 [11]: > 10000 nM
COc1ccc(CN(C)c2nc(C(C)c3c(F)cccc3F)c(C)c(=O)[nH]2)cc1 (centres undefined)	3.3	88800	31	80	102	–	17	Papp at 5 h [3]: 5.54 ×10⁻⁶ cm/s; Activity [14]: Active; remaining at 730.5 h [15]: 100%; EC50 [10]: 8.7 nM; EC50 [16]: 2.3 nM; EC50 [13]: 30 nM; EC50 [11]: 84 nM; selectivity ratio [17]: > 10000; Activity [18]: Toxic; Papp at 5 h [12]: 3.78 ×10⁻⁶ cm/s; Stability (Liver microsome): 99%
